Experiments:
[1] = target: Vascular endothelial growth factor receptor 2 (Homo sapiens, UniProt P35968); test: Inhibition of VEGFR2
Procedure, shortened: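 GST-fused VEGFR-2/KDR catalytic domain from baculovirus-infected Sf9 cells, glutathione-agarose purified, 5 nM. Buffer: 60 mM Hepes pH 7.5, 3 mM MgCl2, 3 mM MnCl2, 1.2 mM β-mercaptoethanol, 0.1 mg/mL BSA, 3 µM vanadate. Mg-ATP at 2× Km. Enzyme, inhibitor and ATP were first combined for 4 min on ice. Reaction ran on immobilized poly(Glu4,Tyr) at 30 °C for 10 min and was stopped with EDTA. DELFIA Eu-anti-phosphotyrosine read-out. Seven concentrations in triplicate; IC50 from a 4-parameter fit.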

[2] = target: T1, Hepatocyte growth factor receptor (Homo sapiens, UniProt P08581); test: Inhibition of c-Met
[3] = target: Macrophage-stimulating protein receptor (Homo sapiens, UniProt Q04912); test: Inhibition of TPR-tagged RON catalytic domain expressed in HEK293 cells; format: cell-based
HCT-116 = test: Antitumor activity against human HCT116 cells by MTT assay
[4] = target: Mast/stem cell growth factor receptor Kit (Homo sapiens) (UniProt P10721); test: Inhibition of cKit; settings: concentration not given here
Procedure, shortened: (§1)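 Outsourced kinase panel of 23 enzymes (Millipore KinaseProfiler); single test concentration of 0.1 µM; percent inhibition of kinase activity reported.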

[5] = target: Proto-oncogene tyrosine-protein kinase receptor Ret (Homo sapiens) (UniProt P07949); test: Inhibition of Ret; settings: concentration not given here; procedure, shortened: as §1
[6] = target: Phosphatidylinositol 4,5-bisphosphate 3-kinase catalytic subunit beta isoform (Homo sapiens) (UniProt P42338); test: Inhibition of PI3Kbeta; settings: concentration not given here; procedure, shortened: as §1
[7] = target: Serine/threonine-protein kinase pim-1 (Homo sapiens) (UniProt P11309); test: Inhibition of PIM1; settings: concentration not given here; procedure, shortened: as §1
[8] = target: Serine/threonine-protein kinase Chk1 (Homo sapiens) (UniProt O14757); test: Inhibition of CHK1; settings: concentration not given here; procedure, shortened: as §1
[9] = Volume of distribution at steady state in rat at 2.5 mg/kg, iv and 5 mg/kg, po; format: ADME, organism-based; settings: in vivo, read-out: Vdss
[10] = Oral bioavailability in rat at 5 mg/kg, po; format: ADME, organism-based; settings: in vivo
[11] = target: Dual specificity mitogen-activated protein kinase kinase 1 (Homo sapiens) (UniProt Q02750); test: Inhibition of MEK1; settings: concentration not given here; procedure, shortened: as §1
[12] = target: Serine/threonine-protein kinase haspin (Homo sapiens) (UniProt Q8TF76); test: Inhibition of haspin; settings: concentration not given here; procedure, shortened: as §1
[13] = target: LIM domain kinase 1 (Homo sapiens) (UniProt P53667); test: Inhibition of LIMK1; settings: concentration not given here; procedure, shortened: as §1
Rattus norvegicus = test: Cmax in rat at 5 mg/kg, po; format: ADME, organism-based; design: dose 5 mg/kg, route oral; settings: in vivo
[14] = Tmax in rat at 5 mg/kg, po; format: ADME, organism-based; design: dose 5 mg/kg, route oral; settings: in vivo
[15] = target: Receptor-type tyrosine-protein kinase FLT3 (Homo sapiens) (UniProt P36888); test: Inhibition of FLT3; settings: concentration not given here; procedure, shortened: as §1
[16] = target: Ephrin type-B receptor 4 (Homo sapiens) (UniProt P54760); test: Inhibition of EphB4; settings: concentration not given here; procedure, shortened: as §1
[17] = target: 3-phosphoinositide-dependent protein kinase 1 (Homo sapiens) (UniProt O15530); test: Inhibition of PDK1; settings: concentration not given here
[18] = target: Angiopoietin-1 receptor (Homo sapiens) (UniProt Q02763); test: Inhibition of Tie2; settings: concentration not given here; procedure, shortened: as §1
[19] = target: Glycogen synthase kinase-3 beta (Homo sapiens) (UniProt P49841); test: Inhibition of GSK3-beta; settings: concentration not given here; procedure, shortened: as §1
[20] = target: Inhibitor of nuclear factor kappa-B kinase subunit beta (Homo sapiens) (UniProt O14920); test: Inhibition of IKK-beta; settings: concentration not given here; procedure, shortened: as §1
[21] = target: RAC-alpha serine/threonine-protein kinase (Homo sapiens) (UniProt P31749); test: Inhibition of PKBalpha; settings: concentration not given here; procedure, shortened: as §1
[22] = target: ALK tyrosine kinase receptor (Homo sapiens) (UniProt Q9UM73); test: Inhibition of ALK; settings: concentration not given here; procedure, shortened: as §1
[23] = Half life in rat at 2.5 mg/kg, iv; format: ADME, organism-based; design: dose 2.5 mg/kg, route intravenous; settings: in vivo
[24] = target: RAF proto-oncogene serine/threonine-protein kinase (Homo sapiens) (UniProt P04049); test: Inhibition of c-Raf; settings: concentration not given here; procedure, shortened: as §1
[25] = target: Tyrosine-protein kinase JAK3 (Homo sapiens) (UniProt P52333); test: Inhibition of JAK3; settings: concentration not given here; procedure, shortened: as §1
[26] = target: Focal adhesion kinase 1 (Homo sapiens) (UniProt Q05397); test: Inhibition of FAK; settings: concentration not given here; procedure, shortened: as §1
[27] = Clearance in rat at 2.5 mg/kg, iv and 5 mg/kg, po; format: ADME, organism-based; settings: in vivo
[28] = target: T1, Hepatocyte growth factor receptor; test: Inhibition of c-Met phosphorylation in human MKN45 cells; format: cell-based, MKN-45
[29] = target: Cytoplasmic tyrosine-protein kinase BMX (Homo sapiens) (UniProt P51813); test: Inhibition of BMX; settings: concentration not given here; procedure, shortened: as §1

Question: For `CN(C)C(=O)c1ccc(-c2cc3nccc(Oc4ccc(NC(=O)c5cnn(-c6ccccc6)c5C(F)(F)F)cc4F)c3s2)nc1`, which IC50 [1] is on record?
Answer: Its IC50 is 2500 nM.

Question: Which IC50 [1] does the source give for `CN(C)C(=O)c1ccc(-c2cc3nccc(Oc4ccc(NC(=O)c5cnn(-c6ccccc6)c5C(F)(F)F)cc4F)c3s2)cc1` here?
Answer: The IC50 was 1400 nM.

Question: With `COCCNC(=O)c1ccc(-c2cc3nccc(Oc4ccc(NC(=O)c5cnn(-c6ccccc6)c5C(F)(F)F)cc4F)c3s2)nc1` as the molecule, how does the IC50 [1] read?
Answer: The IC50 was 5300 nM.

Question: With `Cc1c(C(=O)Nc2ccc(Oc3ccnc4cc(-c5cn(C)cn5)sc34)c(F)c2)cnn1-c1ccccc1` as the molecule, how does the IC50 [1] read?
Answer: The IC50 was 2000 nM.

Question: For `Cn1ccnc1-c1cc2nccc(Oc3ccc(NC(=O)c4cnn(-c5ccccc5)c4C(F)(F)F)cc3F)c2s1`, which IC50 [1] is on record?
Answer: The IC50 was 1400 nM.

Question: Which IC50 [1] does the source give for `CC(=O)N1CC=C(c2cc3nccc(Oc4ccc(NC(=O)c5cnn(-c6ccccc6)c5C(F)(F)F)cc4F)c3s2)CC1` here?
Answer: Its IC50 is 1400 nM.

Question: For `CS(=O)(=O)CCNCc1ccc(-c2cc3nccc(Oc4ccc(NC(=O)c5cnn(-c6ccccc6)c5C(F)(F)F)cc4F)c3s2)cc1`, which IC50 [1] is on record?
Answer: The IC50 was 1100 nM.

Question: With `Cn1cnc(-c2cc3nccc(Oc4ccc(NC(=O)c5cnn(-c6ccccc6)c5)cc4F)c3s2)c1` as the molecule, how does the IC50 [1] read?
Answer: The IC50 was 1400 nM.

Question: Which results are given for `Cn1cnc(-c2cc3nccc(Oc4ccc(NC(=O)c5cnn(C)c5C(F)(F)F)cc4F)c3s2)c1`?
Answer: IC50 [2]: 60 nM; IC50 [3]: > 1000 nM; IC50 [1]: 700 nM

Question: For `CN(C)[C@H]1CCN(C(=O)c2ccc(-c3cc4nccc(Oc5ccc(NC(=O)c6cnn(-c7ccccc7)c6C(F)(F)F)cc5F)c4s3)cc2)C1`, which IC50 [1] is on record?
Answer: Its IC50 is 1000 nM.

Question: Which IC50 [1] does the source give for `COC[C@H](C)N(Cc1ccc(-c2cc3nccc(Oc4ccc(NC(=O)c5cnn(-c6ccccc6)c5C(F)(F)F)cc4F)c3s2)cc1)C(C)=O` here?
Answer: Its IC50 is 2500 nM.

Question: With `Cn1cnc(-c2cc3nccc(Oc4ccc(NC(=O)c5cnn(-c6ccccc6)c5N)cc4F)c3s2)c1` as the molecule, how does the IC50 [2] read?
Answer: The IC50 was 180 nM.

Question: And the IC50 [3]?
Answer: The IC50 was > 1000 nM.

Question: And the IC50 [1]?
Answer: The IC50 was 800 nM.

Question: For `CN(C)CCN(C)C(=O)c1ccc(-c2cc3nccc(Oc4ccc(NC(=O)c5cnn(-c6ccccc6)c5C(F)(F)F)cc4F)c3s2)cc1`, which IC50 [1] is on record?
Answer: Its IC50 is 700 nM.

Question: For `COc1cc2nccc(Oc3ccc(NC(=O)c4cnn(-c5ccccc5)c4C(F)(F)F)cc3F)c2cc1OC`, which IC50 [1] is on record?
Answer: The IC50 was > 2000 nM.

Question: With `CCCc1c(C(=O)Nc2ccc(Oc3ccnc4cc(-c5cn(C)cn5)sc34)c(F)c2)cnn1-c1ccccc1` as the molecule, how does the IC50 [1] read?
Answer: Its IC50 is 1900 nM.

Question: Which results are given for `Cn1cnc(-c2cc3nccc(Oc4ccc(NC(=O)N5CCN(c6ccccc6)C5=O)cc4F)c3s2)c1`?
Answer: IC50 [1]: 10 nM; IC50 (HCT-116; hct-116): Not Active

Question: For `Cn1cnc(-c2cc3nccc(Oc4ccc(NC(=O)c5cnn(-c6ccccc6)c5C(F)(F)F)cc4F)c3s2)c1`, which inhibition [4] is on record?
Answer: The inhibition was < 40%.

Question: And the inhibition [5]?
Answer: Its inhibition is < 40%.

Question: What about the inhibition [6] of the same molecule?
Answer: Its inhibition is < 40%.

Question: And the inhibition [7]?
Answer: Its inhibition is < 40%.

Question: And the inhibition [8]?
Answer: The inhibition was < 40%.

Question: And the Vd [9]?
Answer: Its Vd is 2.4 L/kg.

Question: And the bioavailability [10]?
Answer: Its bioavailability is > 30%.

Question: What about the IC50 [2] of the same molecule?
Answer: Its IC50 is 150 nM.

Question: And the IC50 [3]?
Answer: The IC50 was 50 nM.

Question: And the inhibition [11]?
Answer: Its inhibition is < 40%.

Question: What about the inhibition [12] of the same molecule?
Answer: Its inhibition is < 40%.

Question: What about the inhibition [13] of the same molecule?
Answer: The inhibition was < 40%.

Question: And the Cmax normalised (Rattus norvegicus)?
Answer: Its Cmax normalised is 0.25 µM/mg/kg.

Question: And the Tmax [14]?
Answer: Its Tmax is 6 h.

Question: What about the inhibition [15] of the same molecule?
Answer: The inhibition was 96%.

Question: What about the inhibition [16] of the same molecule?
Answer: The inhibition was < 40%.

Question: What about the inhibition [17] of the same molecule?
Answer: The inhibition was < 40%.

Question: And the IC50 [1]?
Answer: Its IC50 is > 10000 nM.

Question: What about the IC50 (HCT-116; Homo sapiens, HCT-116) of the same molecule?
Answer: The IC50 was 80 nM.

Question: And the inhibition [18]?
Answer: The inhibition was < 40%.

Question: And the inhibition [19]?
Answer: The inhibition was < 40%.

Question: And the inhibition [20]?
Answer: Its inhibition is < 40%.

Question: What about the inhibition [21] of the same molecule?
Answer: The inhibition was < 40%.

Question: What about the inhibition [22] of the same molecule?
Answer: The inhibition was < 40%.

Question: What about the half-life [23] of the same molecule?
Answer: The half-life was 2.7 h.

Question: And the inhibition [24]?
Answer: Its inhibition is < 40%.

Question: What about the inhibition [25] of the same molecule?
Answer: Its inhibition is < 40%.

Question: And the inhibition [26]?
Answer: The inhibition was < 40%.

Question: And the clearance [27]?
Answer: Its clearance is 10.5 mL/min/kg.

Question: What about the IC50 [28] of the same molecule?
Answer: Its IC50 is 500 nM.

Question: And the inhibition [29]?
Answer: The inhibition was < 40%.

Question: For `Cn1cnc(-c2cc3nccc(Oc4ccc(NC(=O)c5cnn(C(C)(C)C)c5C(F)(F)F)cc4F)c3s2)c1`, which IC50 [1] is on record?
Answer: The IC50 was 3000 nM.

Question: Which IC50 [2] does the source give for `CNC(=O)c1cc(Oc2ccc(NC(=O)c3cnn(-c4ccccc4)c3C(F)(F)F)cc2F)ccn1` here?
Answer: The IC50 was > 15000 nM.

Question: And the IC50 [3]?
Answer: Its IC50 is > 10000 nM.

Question: And the IC50 [1]?
Answer: Its IC50 is > 20000 nM.

From ChEMBL document CHEMBL1157925, “Identification of a novel series of potent RON receptor tyrosine kinase inhibitors” (Bioorg Med Chem Lett, 2010)
